Compound activity as filed in PubChem BioAssay.
An excerpt weighted towards active compounds, which were near 4.2% of everything screened.
KCNQ1 inh: inhibitors of human KCNQ1 potassium channel; P51787; CHO-K1 KCNQ1, FluxOR thallium flux fluorescence; stronger effect = higher value; B-score at 10 µM; hit rate 1.3% among 310,000; AID 2642;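 active means compounds whose thallium flux B-score, printed positive for inhibition, exceeds three library SD while starting fluorescence stays within three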;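 further: channel opened by potassium depolarization with thallium stimulus after 20 min compound exposure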
Cl transport mod: KCC2 (human) Cl- transport modulation; Q9H2X9; KCC2 cells, thallium flux FluoZin-2 fluorescence; B-score of Tl+ flux slope (higher = more flux/activation; lower = inhibition) at 10 µM; hit rate 2.2% among 190,000; AID 1456;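 active means thallium flux slope and its plate-corrected score both differing from the plate sample mean at a set confidence after two filtering rounds, in either direction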;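 further: slope of fluorescence scaled to starting intensity during 10 to 20 s after thallium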
hERG protect: shields human hERG channel from block by proarrhythmic agents; Q12809; activation (rescue from dofetilide block), less the hit threshold, % at 10 µM; hit rate 0.51% among 310,000; CHO-hERG, FluxOR thallium flux, dofetilide IC70 present; AID 1511;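 active means activation above the mean of controls blocked by dofetilide plus 5 SD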;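 further: thallium influx through hERG after potassium depolarization seen as dye fluorescence rise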
Target sequence (Q12809 whole entry, looked up): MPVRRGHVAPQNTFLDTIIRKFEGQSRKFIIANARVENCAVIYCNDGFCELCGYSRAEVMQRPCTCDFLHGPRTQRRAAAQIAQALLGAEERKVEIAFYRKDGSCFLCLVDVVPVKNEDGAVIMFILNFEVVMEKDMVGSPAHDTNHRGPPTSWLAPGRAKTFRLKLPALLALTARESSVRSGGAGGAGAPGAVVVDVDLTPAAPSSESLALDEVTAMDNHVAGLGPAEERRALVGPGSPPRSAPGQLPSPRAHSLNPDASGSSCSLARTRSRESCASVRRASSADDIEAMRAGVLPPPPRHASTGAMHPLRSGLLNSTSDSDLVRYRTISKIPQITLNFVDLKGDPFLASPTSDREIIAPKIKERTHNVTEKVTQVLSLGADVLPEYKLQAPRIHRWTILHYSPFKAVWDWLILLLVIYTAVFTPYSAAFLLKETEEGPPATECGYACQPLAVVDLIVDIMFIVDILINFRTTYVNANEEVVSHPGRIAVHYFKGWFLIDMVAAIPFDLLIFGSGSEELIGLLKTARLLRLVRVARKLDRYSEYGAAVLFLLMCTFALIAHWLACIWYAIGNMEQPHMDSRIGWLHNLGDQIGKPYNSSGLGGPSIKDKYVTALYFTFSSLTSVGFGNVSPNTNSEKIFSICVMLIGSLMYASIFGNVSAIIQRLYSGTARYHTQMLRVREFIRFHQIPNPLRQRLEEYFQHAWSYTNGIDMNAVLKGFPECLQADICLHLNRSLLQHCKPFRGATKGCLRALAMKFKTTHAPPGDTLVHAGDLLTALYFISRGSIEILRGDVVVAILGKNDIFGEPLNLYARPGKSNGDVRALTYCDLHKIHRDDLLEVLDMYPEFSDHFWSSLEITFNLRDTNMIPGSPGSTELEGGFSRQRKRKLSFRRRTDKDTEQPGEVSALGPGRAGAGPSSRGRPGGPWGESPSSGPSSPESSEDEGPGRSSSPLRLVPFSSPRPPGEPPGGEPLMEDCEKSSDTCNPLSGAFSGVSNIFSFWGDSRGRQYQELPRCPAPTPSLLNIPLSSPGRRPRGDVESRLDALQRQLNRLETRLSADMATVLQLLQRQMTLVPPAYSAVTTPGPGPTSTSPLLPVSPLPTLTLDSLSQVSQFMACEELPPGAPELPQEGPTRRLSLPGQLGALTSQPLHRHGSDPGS
AI-2 QS modul: Vibrio harveyi AI-2 quorum sensing modulation; Vibrio harveyi JMH597 AI-2 luminescence/OD600 ratio, 9 h; stronger effect = lower value; strain lacks LuxN and CqsS sensors; 0 = neutral-control median; hit rate 0.4% among 300,000; activity change, % at 7.5 µM; in the data active means activity change below about -75%, passing the limit was not always enough; inconclusive means no clear call, values can overlap the other calls;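 further: luminescence divided by OD600 gain over 9 h not by final OD600 alone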
KCNQ1 pot: human KCNQ1 channel potentiation or activation; CHO-K1 KCNQ1, thallium flux FluxOR fluorescence; stronger effect = higher value; B-score at 10 µM; hit rate 0.35% among 310,000; AID 2648;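 active means fluorescence ratio B-score, a plate-corrected score, at least three library SD, with initial intensity B-score within 5 SD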
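System: CHO-K1 cells stably expressing KCNQ1 / Medium: assay buffer for compound exposure, DMSO matched across wells / Reagent: thallium- and potassium-containing depolarizing buffer / Compound: one concentration, matched DMSO / Incubation: 20 min compound pretreatment at room temperature / Measured by: kinetic FluxOR fluorescence, 10 s baseline plus 110 s post-stimulus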
SUMO Mot1 rescue: inhibitors of SUMOylation pathway: yeast Mot1-301 growth rescue; growth rescue, % at 18.8 µM; S. cerevisiae Mot1-301 growth rescue, ATP luminescence, 38.5C; percent above DMSO median, 100 means doubled; AID 2716; hit rate 1% among 320,000;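 active means every valid replicate shows activation above 250% relative to neutral control wells; inactive means the rest, any valid replicate at or below 250%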
A number is an active result; – = inactive; ? = inconclusive; · = no result given.

SMILES	KCNQ1 inh	Cl transport mod	hERG protect	AI-2 QS modul	KCNQ1 pot	SUMO Mot1 rescue
COc1ccc(NC(=O)COC(=O)CCc2ccccc2)c(OC)c1	–	·	–	–	–	–
CCC(CC)c1nnc(NC(=O)CN2C(=O)c3ccccc3C2=O)s1	–	–	–	–	–	–
O=C(Nc1ccc(NC(=O)C2CCCCC2)nc1)c1cccc(F)c1	–	·	–	–	–	·
O=S(=O)(Nc1ccon1)c1ccc(F)c(F)c1	–	·	–	–	–	–
Cc1onc(-c2ccccc2)c1-c1nnc(-c2ccccc2C(F)(F)F)o1	–	–	–	–	–	–
COc1ccc(-c2cc(=O)oc3c(O)c(O)ccc23)cc1	–	·	–	–	–	–
CC(=O)Nc1ccc(S(=O)(=O)Nc2ccc(C(=O)NCC(=O)O)cc2)cc1	–	–	–	–	–	348.9
C=CCc1cccc2cc(C(=O)Nc3ccc(S(=O)(=O)Nc4nnc(CC)s4)cc3)c(=O)oc12	–	–	–	–	–	–
CC1CCCN(C(=O)COc2ccc(Nc3ccccc3)cc2)C1 (stereo not drawn)	–	–	–	–	–	–
CCN(CC)C(=O)C1CCCN(C(=O)c2cc(COc3cccc(OC)c3)on2)C1 (stereo not drawn)	–	·	–	–	–	–
Cc1ccc(NC(=O)CSc2ncc3ccccn23)cc1C	–	–	5.9	–	–	–
COc1ccc(C(CC(=O)O)NC(=O)C(c2ccccc2)c2ccccc2)cc1 (stereo not drawn)	–	·	10.9	–	–	–
CC(C)c1ccc(NC(=O)/C(C#N)=C/c2ccncc2)cc1	–	·	–	–	8	–
O=C1C2C3C=CC(C3)C2C(=O)N1/N=C/c1cc(Br)cc([N+](=O)[O-])c1O (stereo not drawn)	7	·	–	–	–	–
C=CCn1c(O)c(N=NC(=O)OC(C)(C)C)c2ccccc21	–	17.4	–	–	–	–
COc1cc(/C=C2\C(=O)ON=C2c2ccccc2)cc(Br)c1O	7	·	–	–	–	–
COc1ccccc1NC(=O)c1ccc([N+](=O)[O-])o1	–	·	–	-87.3	–	–
CC(C)(C)c1ccc(CNC(=O)c2ccc3c(c2)NC(=O)CO3)cc1	–	–	–	–	–	331
CC(=O)OCC1O[C@@H](O[C@@H]2C[C@H]3C(C)(C)[C@H](OC(C)=O)CC[C@]3(C)[C@H]3CC[C@]45C[C@]4(CC[C@H]5[C@@H](C)C[C@@H](O)[C@H](O)C(C)(C)O)[C@@]32C)[C@H](O)[C@@H](O)[C@@H]1O (stereo partly drawn)	–	–	6.5	–	–	–
CC(C)(C)C(=O)NC(=C(Cl)Cl)P(=O)(O)O	·	-3.8	·	·	·	–
CN1C(=O)/C(=C/c2ccccc2OCc2ccc(C(=O)O)cc2)NC1=S	–	–	–	–	–	–
Cn1c(CNC(=O)CCNC(=O)c2ccc(Br)cc2)cc(=O)n(C)c1=O	–	·	–	–	–	–
CCOC(=O)C1=C(C)N(c2ccc(OC)cc2)C(=O)/C1=C\c1ccc(O)c(OCC)c1	6	–	–	–	–	–
O=C(COc1ccccc1F)Nc1c2c(nn1-c1ccccc1)CS(=O)(=O)C2	–	·	–	–	–	–
CCN(CC)c1ccc2cc(-c3nc4ccccc4[nH]3)c(=O)oc2c1	27	·	–	–	–	–
SMILES	KCNQ1 inh	Cl transport mod	hERG protect	AI-2 QS modul	KCNQ1 pot	SUMO Mot1 rescue
O=C(c1ccco1)N1CCN(Cc2cc(=O)c(OCc3ccccc3F)co2)CC1	–	·	–	–	–	–
O=[N+]([O-])c1cc(CN2CCN(c3cccc(C(F)(F)F)c3)CC2)c2cccnc2c1O	–	–	–	-97	–	–
Cc1nc(NCc2ccc(S(N)(=O)=O)cc2)c2c(C)c(C)sc2n1	–	·	–	–	–	–
Cn1c(=O)c(C#N)c(-c2ccc(F)cc2)c2cc(C(=O)c3cc(Cl)cc(Cl)c3O)cnc21	11	–	–	–	–	·
O=C(OCC(=O)c1ccc(Cl)s1)c1ccc(CO)cc1	–	·	–	–	–	–
COc1ccccc1C(=O)NNC(=O)c1ccccc1F	–	–	–	–	–	–
CCCN1CCc2c(sc(NC(=O)c3ccc(S(=O)(=O)N4CCN(C(=O)OCC)CC4)cc3)c2C(N)=O)C1	6	·	–	–	–	–
CCC(C)c1ccc(OCC(=O)Nc2ccc3c(c2)C(=O)NC3=O)cc1 (stereo not drawn)	–	·	–	–	–	–
CCOc1cc(/C=C2\SC(=N)N(c3nonc3N)C2=O)ccc1OCC(N)=O	–	–	6.4	–	–	–
CCOC(=O)N1CCC(NC(=O)C2CCN(S(=O)(=O)N3CCC(C)CC3)CC2)CC1	·	·	·	·	·	–
Cc1ccc(CNC(=O)c2cc3cc(Br)ccc3oc2=N)cc1	–	·	–	–	–	–
Brc1ccc(N/N=C(/N=Nc2nn[nH]n2)c2ccccc2)cc1	12	·	–	–	–	–
O=C(O)CSc1nnc(COc2cccc3ccccc23)o1	–	·	–	–	–	–
CCCSC1=C(C#N)C(c2cccs2)C(C(=O)Nc2ccccc2)=C(C)N1 (stereo not drawn)	12	–	–	–	–	–
N#CC1=C(N)NC(SCC(=O)c2ccccc2)=C(C#N)C12CCCC2	–	–	–	–	–	–
CC(=O)Nc1ccc(C(=O)CN2C(=O)NC3(CCOc4ccccc43)C2=O)c(F)c1 (stereo not drawn)	·	·	·	·	·	–
COc1ccc(N2C(=O)c3cccc4c(N(C)CCO)ccc(c34)C2=O)cc1	7	·	–	–	–	–
O=C(NCc1ccc2c(c1)OCO2)c1cccc(C(=O)NCc2ccc3c(c2)OCO3)c1	–	·	–	-85	–	–
COCOc1cc(O)c(C(=O)/C=C/c2ccccc2)c(OCOC)c1	–	·	–	–	–	–
CC(C)CN1C(=O)/C(=C/c2cccs2)NC1=S	–	39.7	48.7	–	55	–
CC(/C=N/n1c(COc2ccccc2)n[nH]c1=S)=C\c1ccccc1	–	7.8	–	–	–	–
CCOC(=O)N1CCN(C(=O)COc2cc(=O)n(CC)c3ccccc23)CC1	–	–	–	–	–	–
CC(=O)OCc1nc2sc3c(c2c(=O)[nH]1)CCCC3	–	–	–	–	–	–
Cc1cc(C)cc(C(=O)NCC(=O)N2CCN(C(c3ccccc3)c3ccccc3)CC2)c1	6	·	–	–	–	–
Cc1sc(-c2ccccn2)nc1OC(=O)c1cccc(Cl)c1Cl	–	·	5.8	–	–	–
N#Cc1nc(-c2ccccc2F)oc1NCCc1ccccc1	–	–	–	–	–	–
O=[N+]([O-])c1c(NCCO)cc(N2CCCCCC2)c2nonc12	–	·	–	–	–	–
Cn1ccnc1C(=O)c1cccc([N+](=O)[O-])c1	–	–	–	–	8	–
COc1ccc(NC(=O)COC(=O)Cc2c(F)cccc2Cl)cc1OC	–	–	–	–	–	–
